From publication PMC3873039 (Anti-Cancer Agents in Medicinal Chemistry, 2013)

Tests used:
JURKAT = experiment: CellTiter-Glo luminescent cell viability assay; assay type: cell-based, human; details: 24 h, doses 0, 2, 10, 50, 250, 500 µM, p<0.05
In short: (§1)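 Cells grown in RPMI 1640 with 10% FBS, 1.5 mM L-glutamine and penicillin/streptomycin at 37 °C, 5% CO2. Seeded at 2.5 x 10³ cells/well and exposed 24 h to ethanol-dissolved test compound (0, 2, 10, 50, 250, 500 µM) with 0.1% ethanol vehicle. ATP luminescence normalized to vehicle (100%). IC50 taken from linear regression. Lowest significant dose set by one-way ANOVA/Tukey, p<0.05. Triplicates, three independent experiments.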

CCRF-CEM [1] = experiment: CellTiter-Glo luminescent cell viability assay; assay type: cell-based, human; details: 24 h, doses 0, 2, 10, 50, 250, 500 µM, p<0.05
In short: as §1

MOLT-3 [2] = experiment: CellTiter-Glo luminescent cell viability assay; assay type: cell-based, human; details: MOLT-3, 24 h, doses 0, 2, 10, 50, 250, 500 µM, p<0.05
In short: as §1

HL60 [3] = experiment: CellTiter-Glo luminescent cell viability assay; assay type: cell-based, human; details: HL60, 24 h, doses 0, 2, 10, 50, 250, 500 µM, p<0.05
In short: as §1

K562 [4] = experiment: CellTiter-Glo luminescent cell viability assay; assay type: cell-based, human; details: K562, 24 h, doses 0, 2, 10, 50, 250, 500 µM, p<0.05
In short: as §1

KG1a [5] = experiment: CellTiter-Glo luminescent cell viability assay; assay type: cell-based, human; details: 24 h; for IC50: Homo sapiens, KG-1a, read-out: IC50 (50% inhibition of cellular proliferation); for The lowest dose of polyphenols at which there was a significant inhibition of cell proliferation compared to the vehicle control: KG1a, doses 0, 2, 10, 50, 250, 500 µM, p<0.05
In short: as §1

U937 [6] = experiment: CellTiter-Glo luminescent cell viability assay; assay type: cell-based, human; details: U937, 24 h, doses 0, 2, 10, 50, 250, 500 µM, p<0.05
In short: as §1

CCRF-CEM [7] = experiment: Cell cycle analysis, propidium iodide flow cytometry; assay type: cell-based, human; details: IC50 dose, 24 h, vehicle control G0/G1 = 41.9%
In short: (§2)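 Seeded at 0.5 x 10^6 cells per well in 12-well plates and treated 24 h at the IC50 concentration of each test compound from CellTiter-Glo. Cells were pelleted (400 g, 5 min), PBS-washed and fixed in 80% ethanol overnight at -20 °C. Staining used 50 µg/mL PI plus RNase overnight at 4 °C.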

MOLT-3 [8] = experiment: as above; assay type: cell-based, human; details: MOLT-3, IC50 dose, 24 h; vehicle control G0/G1 = 64.5%
In short: as §2

HL60 [9] = experiment: as above; assay type: cell-based, human; details: HL60, IC50 dose, 24 h; for Percentage of cells in G0/G1 phase of cell cycle (significant accumulation): vehicle control G0/G1 = 56.8%
In short: as §2

K562 [10] = experiment: as above; assay type: cell-based, human; details: K562, IC50 dose, 24 h
In short: as §2

U937 [11] = experiment: as above; assay type: cell-based, human; details: U937, IC50 dose, 24 h; vehicle control G0/G1 = 44.03%
In short: as §2

[12] = tested on: non-tumor progenitor cells (CD34+); experiment: Cell cycle analysis, propidium iodide flow cytometry; assay type: cell-based; details: 24 h, within the IC50 ranges used to treat the leukemic cell lines
CCRF-CEM [13] = experiment: NucView caspase 3 activity assay by flow cytometry; assay type: cell-based, human; details: 24 h; for EC50: Homo sapiens, read-out: AP50 (50% induction of apoptosis), Caspase 3 activity assay (C3); for The lowest dose of polyphenols at which there was a significant induction of apoptosis compared to the vehicle control: caspase 3 activity, p<0.05
In short: (§3)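 Seeded at 0.5 x 10⁶ cells/well and treated 24 h, with series of 0–50 or 0–250 µM depending on compound. Normalized to vehicle (0% apoptosis). Mean ± STD, three independent experiments in triplicate. One-way ANOVA/Tukey, p<0.05. AP50 = concentration giving 50% apoptotic cells.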

MOLT-3 [14] = experiment: NucView caspase 3 activity assay by flow cytometry; assay type: cell-based, human; details: for EC50: Homo sapiens, MOLT-3, 24 h, read-out: AP50 (50% induction of apoptosis), Caspase 3 activity assay (C3); for The lowest dose of polyphenols at which there was a significant induction of apoptosis compared to the vehicle control: MOLT-3, caspase 3 activity, 24 h, p<0.05
In short: as §3

K562 [15] = experiment: NucView caspase 3 activity assay by flow cytometry; assay type: cell-based, human; details: for EC50: Homo sapiens, K562, 24 h, read-out: AP50 (50% induction of apoptosis), Caspase 3 activity assay (C3); for The lowest dose of polyphenols at which there was a significant induction of apoptosis compared to the vehicle control: K562, caspase 3 activity, 24 h, p<0.05
In short: as §3

KG1a [16] = experiment: NucView caspase 3 activity assay by flow cytometry; assay type: cell-based, human; details: 24 h; for EC50: Homo sapiens, KG-1a, read-out: AP50 (50% induction of apoptosis), Caspase 3 activity assay (C3); for The lowest dose of polyphenols at which there was a significant induction of apoptosis compared to the vehicle control: KG1a, caspase 3 activity, p<0.05
In short: as §3

non-tumor cells (CD34+) [17] = experiment: NucView caspase 3 activity assay by flow cytometry; assay type: cell-based; details: 24 h; for EC50: read-out: AP50 (50% induction of apoptosis), Caspase 3 activity assay (C3); for The lowest dose of polyphenols at which there was a significant induction of apoptosis compared to the vehicle control: CD34+ non-tumour control cells, caspase 3 activity, p<0.05
CCRF-CEM [18] = experiment: Hoechst 33342 nuclear morphological analysis of apoptosis; assay type: cell-based; details: Homo sapiens, 24 h, read-out: AP50 (50% induction of apoptosis), Hoechst 33342 staining (Hoe)
In short: (§4)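 Seeded at 0.5 x 10⁶ cells/well in 12-well plates and treated 24 h. Cells were pelleted (400 g, 5 min, 4 °C), washed in PBS, fixed in 4% paraformaldehyde, cytospun, air-dried, then stained with 10 μg/ml Hoechst 33342 for 10 min in the dark. Fluorescence microscopy: 200 cells counted, scored by condensed/intense nuclei, shrinkage, blebbing and apoptotic bodies. % apoptotic nuclei calculated. AP50 = concentration giving 50% apoptotic cells.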

MOLT-3 [19] = experiment: as above; assay type: cell-based; details: Homo sapiens, MOLT-3, 24 h, read-out: AP50 (50% induction of apoptosis), Hoechst 33342 staining (Hoe)
In short: as §4

HL60 [20] = experiment: as above; assay type: cell-based; details: Homo sapiens, HL-60, 24 h, read-out: AP50 (50% induction of apoptosis), Hoechst 33342 staining (Hoe)
In short: as §4

KG1a [21] = experiment: as above; assay type: cell-based; details: Homo sapiens, KG-1a, 24 h, read-out: AP50 (50% induction of apoptosis), Hoechst 33342 staining (Hoe)
In short: as §4

non-tumor cells (CD34+) [22] = experiment: Hoechst 33342 nuclear morphological analysis of apoptosis; assay type: cell-based; details: 24 h, read-out: AP50 (50% induction of apoptosis), Hoechst 33342 staining (Hoe)
In short: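 CD34+ cells treated 24 h across the IC25–IC50 range, then pelleted (400 g, 4 °C) and fixed in 4% paraformaldehyde/PBS. Cytospins were air-dried and stained with 10 μg/ml Hoechst 33342 for 10 min in the dark, then viewed by fluorescence microscopy. 200 cells were scored per sample as % apoptotic nuclei (shrinkage, blebbing, chromatin condensation, apoptotic bodies). AP50 = concentration giving 50% apoptosis.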

| EC50 (CCRF-CEM [13]) [µM] | EC50 (MOLT-3 [14]) [µM] | EC50 (K562 [15]) [µM] | EC50 (KG1a [16]) [µM] | Compound | The lowest dose of polyphenols at which there was a significant inhibition of cell proliferation compared to the vehicle control (JURKAT) [µM] | The lowest dose of polyphenols at which there was a significant inhibition of cell proliferation compared to the vehicle control (CCRF-CEM [1]) [µM] | The lowest dose of polyphenols at which there was a significant inhibition of cell proliferation compared to the vehicle control (MOLT-3 [2]) [µM] | The lowest dose of polyphenols at which there was a significant inhibition of cell proliferation compared to the vehicle control (HL60 [3]) [µM] | The lowest dose of polyphenols at which there was a significant inhibition of cell proliferation compared to the vehicle control (K562 [4]) [µM] | IC50 (KG1a [5]) [µM] | The lowest dose of polyphenols at which there was a significant inhibition of cell proliferation compared to the vehicle control (KG1a [5]) [µM] | The lowest dose of polyphenols at which there was a significant inhibition of cell proliferation compared to the vehicle control (U937 [6]) [µM] | Percentage of cells in G0/G1 phase of cell cycle (significant accumulation) (CCRF-CEM [7]) | Percentage of cells in G0/G1 phase of cell cycle (significant accumulation) (MOLT-3 [8]) | Percentage of cells in G0/G1 phase of cell cycle (significant accumulation) (U937 [11]) | Cell cycle arrest in non-tumour control cells [12] | The lowest dose of polyphenols at which there was a significant induction of apoptosis compared to the vehicle control (CCRF-CEM [13]) [µM] | The lowest dose of polyphenols at which there was a significant induction of apoptosis compared to the vehicle control (MOLT-3 [14]) [µM] | The lowest dose of polyphenols at which there was a significant induction of apoptosis compared to the vehicle control (K562 [15]) [µM] | The lowest dose of polyphenols at which there was a significant induction of apoptosis compared to the vehicle control (KG1a [16]) [µM] | also measured |
| --- | --- | --- | --- | --- | --- | --- | --- | --- | --- | --- | --- | --- | --- | --- | --- | --- | --- | --- | --- | --- | --- |
| > 10 | 5 | > 10 | > 10 | Cc1cc(O)c2c(c1)C(=O)c1cc(O)cc(O)c1C2=O [Emodin] | 2 | 2 | 2 | 2 | 2 | 15 | 2 | 2 | G0/G1 =50% | G0/G1 =70% | G0/G1 =60% | No Arrest <50µM | 10 | 2 | 2 | 2 | Percentage of cells in G0/G1 phase of cell cycle (significant accumulation) (HL60 [9]): G0/G1 =67.7%; Percentage of cells in G0/G1 phase of cell cycle (significant accumulation) (K562 [10]; vehicle control G0/G1 = 53.7%): G0/G1 =66%; EC50 (non-tumor cells (CD34+) [17]): > 10 µM; The lowest dose of polyphenols at which there was a significant induction of apoptosis compared to the vehicle control (non-tumor cells (CD34+) [17]): 10 µM; EC50 (CCRF-CEM [18]): > 500 µM; EC50 (MOLT-3 [19]): 9 µM; EC50 (HL60 [20]): 6 µM; EC50 (KG1a [21]): > 500 µM; EC50 (non-tumor cells (CD34+) [22]): > 500 µM |
| 200 | 200 | > 250 | > 250 | O=C(O)c1cc(O)c2c(c1)C(=O)c1cccc(O)c1C2=O [Rhein] | 50 | 50 | 50 | 50 | 50 | 169 | 50 | 50 | G0/G1 =54% | G0/G1=72% | G0/G1 =55% | No Arrest <50µM | 50 | 50 | 50 | 50 | Percentage of cells in G0/G1 phase of cell cycle (significant accumulation) (HL60 [9]): G0/G1=65%; EC50 (non-tumor cells (CD34+) [17]): > 250 µM; The lowest dose of polyphenols at which there was a significant induction of apoptosis compared to the vehicle control (non-tumor cells (CD34+) [17]): 50 µM; EC50 (CCRF-CEM [18]): 250 µM; EC50 (MOLT-3 [19]): 265 µM; EC50 (HL60 [20]): > 500 µM; EC50 (KG1a [21]): > 500 µM; EC50 (non-tumor cells (CD34+) [22]): > 500 µM |
| > 500 | 350 | > 500 | > 500 | C(=C\c1ccccc1)/c1ccccc1 [Trans-Stilbene, Trans-stilbene] | 50 | 50 | 50 | 50 | 50 | 250 | 50 | 50 | G0/G1 =49.1% | G0/G1 = 69% | G0/G1 =62% | No Arrest ≤500µM | 50 | 50 | 50 | 50 | Percentage of cells in S phase of cell cycle (significant accumulation) (HL60 [9]; vehicle control S = 33.6%): S =41.9%; Percentage of cells in G2/M phase of cell cycle (significant accumulation) (K562 [10]; vehicle control G2/M = 13.6%): G2/M =24.5%; EC50 (non-tumor cells (CD34+) [17]): > 500 µM; The lowest dose of polyphenols at which there was a significant induction of apoptosis compared to the vehicle control (non-tumor cells (CD34+) [17]): 250 µM; EC50 (CCRF-CEM [18]): 200 µM; EC50 (MOLT-3 [19]): 400 µM; EC50 (HL60 [20]): 50 µM; EC50 (KG1a [21]): 360 µM; EC50 (non-tumor cells (CD34+) [22]): > 500 µM |
